For 36 molecules, IC50 results are on record in ChEMBL document CHEMBL2086324, “Synthesis and antimalarial activity of new haemanthamine-type derivatives” (Bioorg Med Chem, 2012).

The subject of the test is Plasmodium falciparum. Put plainly: Antiplasmodial activity against chloroquine-sensitive Plasmodium falciparum F-32 Tanzania assessed as inhibition of parasitemia after 3 days. Particulars: 72 h. The class given is functional, organism-based. Put shortly:
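P. falciparum grown in glucose-enriched RPMI 1640 with 10% human serum, 37 °C. After 24 h the medium was replaced with fresh medium containing compound in DMSO at 0.1, 1 and 10 µg/mL, and incubation continued 48 h. Parasitemia was counted by blood smear per well on day 3 against control. IC50 was read graphically from concentration vs percent inhibition. Chloroquine 0.04 µM served as positive control.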
Regarding `COC(C(=O)O[C@@H]1C=C[C@@]23c4cc5c(cc4CN(C[C@H]2OC(=O)C(OC)c2ccccc2)[C@H]3C1)OCO5)c1ccccc1` (stereo partly specified), the IC50 – broadly, the concentration needed to halve the response being measured – is 5.1 µM.

For `CO[C@@H]1C=C[C@@]23c4cc5c(cc4CN(C[C@H]2OC(=O)c2ccc(Br)cc2)[C@H]3C1)OCO5`, the half-maximal inhibitory concentration (IC50) came to 43.3 µM.

Regarding `O[C@@H]1C=C[C@]23CCN(Cc4cc5c(cc42)OCO5)[C@H]3C1` [VITTATINE], the concentration for half-maximal inhibition (IC50) turned out to be 7.3 µM.

For `CO[C@@H]1C=C[C@@]23c4cc5c(cc4CN(C[C@H]2OC(C)=O)[C@H]3C1)OCO5`, the IC50 is 75.8 µM.

Regarding `CO[C@@H]1C=C[C@@]23c4cc5c(cc4CN(C[C@@H]2O)[C@H]3C1)OCO5` [(+)-HAEMANTHAMINE], the IC50 came out at 1.3 µM.

With `CO[C@@H]1C=C[C@@]2(c3cc4c(cc3C=O)OCO4)C(=O)C=N[C@H]2C1`, the IC50 stood at 76.6 µM.

In the case of `CCN(C=O)Cc1cc2c(cc1-c1ccc(O)cc1)OCO2`, the IC50 is above 100 µM.

Consider `O=C(O[C@@H]1C=C[C@@]23c4cc5c(cc4CN(C[C@H]2OC(=O)c2ccc(Br)cc2)[C@H]3C1)OCO5)c1ccc(Br)cc1`, for which the IC50 was found to be 3 µM.

`O[C@@H]1C=C[C@@]23c4cc5c(cc4CN(C[C@H]2O)[C@H]3C1)OCO5`: the IC50 stood at 13.2 µM.

As for `CO[C@@H]1C=C[C@]23C(=O)CN(Cc4cc5c(cc42)OCO5)[C@H]3C1`, the IC50 worked out at 73.5 µM.

For the molecule `CO[C@@H]1C=C[C@@]23c4cc5c(cc4C(OC(=O)c4cccnc4)N(C[C@H]2O)[C@H]3C1)OCO5` (stereo partly specified), the IC50 was 7.1 µM.

In the case of `Oc1cc2c(cc1O)[C@@]13C=C[C@@H](O)C[C@@H]1N(C[C@H]3O)C2O` (stereo partly specified), the IC50 is 72.1 µM.

Turning to `COc1cc2c(cc1O)CN1CC[C@@]23C=CC(O)C[C@H]13` (stereo partly specified), the concentration for half-maximal inhibition (IC50) worked out at 91.5 µM.

Turning to `CO[C@@H]1C=C[C@@]23c4cc5c(cc4CN(C[C@H]2OC(=O)c2cccnc2)[C@H]3C1)OCO5`, the concentration for half-maximal inhibition (IC50) was determined as 51.7 µM.

Regarding `CC(=O)O[C@@H]1C=C[C@@]23c4cc5c(cc4CN(C[C@H]2OC(C)=O)[C@H]3C1)OCO5`, the IC50 was above 100 µM.

For the molecule `CC(C)C(=O)O[C@@H]1C=C[C@@]23c4cc5c(cc4CN(C[C@H]2OC(=O)C(C)C)[C@H]3C1)OCO5`, the IC50 was found to be 7 µM.

`OC1c2cc3c(cc2[C@@]24C=C[C@H]5C[C@@H]2N1C[C@H]4O5)OCO3` (stereo partly specified): the IC50 came out at 84.2 µM.

Turning to `CO[C@@H]1C=C[C@@]23c4cc5c(cc4C(OC(C)=O)N(C[C@H]2OC(C)=O)[C@H]3C1)OCO5` (stereo partly specified), the IC50 was found to be 52.3 µM.

On to `CO[C@@H]1C=C[C@@]23c4cc5c(cc4CN(C[C@H]2OC(=O)C(C)C)[C@H]3C1)OCO5`, for which the half-maximal inhibitory concentration (IC50) amounted to 56.6 µM.

For the molecule `Oc1cc2c(cc1O)[C@@]13C=C[C@@H](O)C[C@@H]1N(C2)C[C@H]3O`, the IC50 was 13.4 µM.

In the case of `O=C(O[C@@H]1C=C[C@@]23c4cc5c(cc4CN(C[C@H]2OC(=O)c2cccnc2)[C@H]3C1)OCO5)c1cccnc1`, the IC50 turned out to be 0.8 µM.

Consider `CO[C@H]1C[C@@H]2N3Cc4cc5c(cc4[C@@]2([C@H](O)C3)[C@@H](O)[C@@H]1Br)OCO5`, for which the IC50 was determined as 62.6 µM.

As for `CO[C@H]1C[C@@H]2N3Cc4cc5c(cc4[C@@]2([C@H](O)C3)[C@@H](Br)[C@@H]1O)OCO5`, the IC50 came out at 72.6 µM.

Regarding `CN(C=O)Cc1cc2c(cc1-c1ccc(O)cc1)OCO2`, the IC50 worked out at 73.4 µM.

For the molecule `COC1c2cc3c(cc2[C@@]24C=C[C@@H](OC)C[C@@H]2N1C[C@H]4O)OCO3` (stereo partly specified), the half-maximal inhibitory concentration (IC50) was found to be 75.5 µM.

As for `CO[C@@H]1C=C[C@@]23c4cc5c(cc4[C@@H](O)N(C[C@H]2O)[C@H]3C1)OCO5` [HAEMANTHIDINE], the IC50 was found to be 1.2 µM.

Turning to `C=Cc1ccc(C(=O)O[C@@H]2CN3Cc4cc5c(cc4[C@]24C=C[C@@H](OC)C[C@H]34)OCO5)cc1`, the IC50 is above 100 µM.

Regarding `C=CC(=O)O[C@@H]1CN2Cc3cc4c(cc3[C@]13C=C[C@@H](OC)C[C@H]23)OCO4`, the IC50 is 8.4 µM.

For the molecule `CO[C@@H]1CC[C@@]23c4cc5c(cc4CN(C[C@H]2O)[C@H]3C1)OCO5`, the IC50 is 9.9 µM.

In the case of `CO[C@@H]1C=C[C@]23c4cc5c(cc4CN([C@H]2C1)[C@H]1O[C@H]13)OCO5`, the IC50 is 1.6 µM.

Consider `C1=C[C@@]23c4cc5c(cc4CN4C[C@H]2O[C@@H]1C[C@H]43)OCO5` [APOHAEMANTHAMINE], for which the IC50 worked out at 92.9 µM.

Consider `CO[C@H]1C[C@@H]2N3Cc4cc5c(cc4[C@@]2([C@H](O)C3)[C@@H](Br)[C@@H]1Br)OCO5`, for which the IC50 came to 6.5 µM.

In the case of `CO[C@@H]1C=C[C@@]23c4cc5c(cc4C(OC(=O)C(C)C)N(C[C@H]2OC(=O)C(C)C)[C@H]3C1)OCO5` (stereo partly specified), the IC50 came to 52.5 µM.

In the case of `CO[C@@H]1C=C[C@]23/C(=N/O)CN(Cc4cc5c(cc42)OCO5)[C@H]3C1`, the IC50 turned out to be 95.5 µM.

Turning to `CO[C@@H]1C=C[C@@]23c4cc5c(cc4C(OC(=O)c4ccc(Br)cc4)N(C[C@H]2OC(=O)c2ccc(Br)cc2)[C@H]3C1)OCO5` (stereo partly specified), the concentration for half-maximal inhibition (IC50) was 2.9 µM.

Turning to `CO[C@@H]1C=C[C@@]23c4cc5c(cc4C[N+]([O-])(C[C@H]2O)[C@H]3C1)OCO5`, the 50% inhibitory concentration (IC50) is above 100 µM.
